CR mimetic SO: lowers age-related superoxide in aged yeast cells; S. cerevisiae aged cells, superoxide DHE fluorescence; active compounds read low; superoxide response (% of plate mean), % at 10 µM; 330,000 compounds, 0.18% hits; AID 2690;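 active = superoxide response under a set limit, about three screen SD below normal, cut at about 65% in these data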;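 note: yeast aged for seven days with compound at 30 °C before DHE staining; 100% = average MFI of all compound-treated wells on the plate with controls excluded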
Cneo AK release: causes C. neoformans cell lysis; adenylate kinase release luminescence, 4 h; normalised: neutral wells 0, clomiphene wells 100; lysis activity, % at 15 µM; 360,000 compounds, 0.2% hits; AID 651654;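 active = mean lysis activity across replicates of at least 80%, whatever share of replicates individually reach that level; inactive = mean lysis activity below 80%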
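Schedule: static 4 h at 37 °C with compound, 1 h detection; system: C. neoformans cells; benchmarks: Clomiphene as positive control; buffer or medium: fresh YPD medium; measure: luminescence rise reflecting yeast cell lysis; measured by: luminescent adenylate kinase detection reagent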
Ecoli rRNA inh: inhibitors of bacterial rRNA selective over humanized ribosomes. E. coli WT GFP vs humanized-ribosome RFP mutants, fluorescence, 24 h; active compounds read low; DMSO median 0, no signal -100. GFP signal change (wild-type ribosome), % (test concentration not listed). 350,000 compounds, 1.6% hits. AID 720706;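 active = significant combined selectivity score with lowered wild-type GFP, culture density cut under 30%, mutant RFP and density less affected; inactive = any of these conditions unmet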
PglD DTNB: blocks C. jejuni PglD acetyltransferase activity. purified PglD enzyme, DTNB colorimetric CoA detection. 360,000 compounds, 0.098% hits. inhibition, % at 12.5 µM; in the data active = inhibition above about 16%, passing the limit was not always enough
SUMO Mot1 rescue: inhibitors of SUMOylation pathway: yeast Mot1-301 growth rescue; 320,000 compounds, 1% hits; S. cerevisiae Mot1-301 growth rescue, ATP luminescence, 38.5C; percent above DMSO median, 100 means doubled; growth rescue, % at 18.8 µM; AID 2716;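 active = every valid replicate shows activation above 250% relative to neutral control wells; inactive = the rest, any valid replicate at or below 250%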;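 note: OY570 slx delta 5 strain wells were the positive control but not used for scaling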
An asterisk follows results filed as active; nt = no result shown. An excerpt weighted towards active compounds, which were near 2.2% of everything screened.

SMILES	CR mimetic SO	Cneo AK release	Ecoli rRNA inh	PglD DTNB	SUMO Mot1 rescue
COc1cc2c(cc1NC(=O)c1ccco1)CCCC2	96	0	-32*	3	9
O=C(COC(=O)c1ccccc1)NCCC1=CCCCC1	107	nt	-28*	nt	4
O=C(NC1CCCCC1)[C@H]1[C@H](CO)[C@H]2Cn3c(cccc3=O)[C@H]2N1CC1CCCC1	nt	nt	2	nt	nt
Cc1cc(S(=O)(=O)N(Cc2ccc3c(c2)OCO3)CC2CCCO2)ccc1-n1cnnn1 (stereo not given)	105	1	nt	-9	-24
Cc1ccc(S(=O)(=O)Nc2ccc3c(c2)C(=O)N([C@@H](C)CO)C[C@@H](C)[C@@H](CN(C)C(=O)c2ccccc2)OCCCC[C@H](C)O3)cc1	nt	-2	0	-1	nt
Cc1csc2c(N3CCN(C(=S)Nc4ccc(F)cc4F)CC3)ncnc12	90	-4	-26*	14	13
COc1ccc(S(=O)(=O)Nc2ccc3c(c2)[C@@H]2C[C@@H](CC(=O)NCC4CC4)O[C@H](CO)[C@@H]2O3)cc1	nt	-2	4	1	nt
CC(C)c1ccc(NCCC(=O)c2ccc(Br)cc2)cc1	101	3	nt	3	324*
Cn1c(CO)cnc1SCc1ccc(Cl)cc1	107	0	nt	26*	14
Cc1cc(C(C)(C)C)c(O)c(C(C)(C)C)c1	99	1	nt	4	649
O=C(/C=C/c1ccc(Cl)cc1)NC(=S)Nc1ccccc1C(=O)O	94	nt	-18*	nt	-28
COc1cc(NC(=O)CCCOc2ccc(Cl)cc2Cl)c(C(=O)O)cc1OC	126	-1	-31*	1	-8
COc1ccc(OC)c(NC(=O)COc2ccc(S(=O)(=O)N3CCCC3)cc2)c1	96	-2	-8	-3	172
CC(=O)c1ccc(NC(=O)Nc2ccc(S(=O)(=O)N3CCCC3)cc2)cc1	102	0	-28*	-1	-2
CN1CCCC(OC(=O)c2cc(Br)ccc2Cl)C1 (stereo not given)	106	3	6	-3	260*
O=C(NC(=S)Nc1cc([N+](=O)[O-])ccc1O)c1ccc2c(c1)OCO2	124	-1	-27	-1	138
Oc1ccc(C(=S)N2CCN(Cc3ccccc3)CC2)cc1	90	0	-7	6	-9
CCOC(=O)/C(=N\Nc1cccc(C(F)(F)F)c1)N(CCOC)CCOC	94	-2	nt	-2	nt
CCNc1nc(NCC)nc(N(n2cnnc2)S(=O)(=O)c2ccc(C)cc2)n1	108	nt	nt	nt	310*
COCCNS(=O)(=O)c1cc(C(=O)O)ccc1OC	101	nt	14	nt	61
CCC(=O)Nc1ccc2c(c1)C(=O)N(C)C[C@H](OC)[C@H](C)CN(Cc1ccncc1)[C@H](C)CO2	nt	-1	0	2	nt
Cn1c(=O)c2nc(-c3ccccc3)c(-c3ccccc3)nc2n(C)c1=O	100	nt	-20*	nt	-10
COc1ccccc1C(=O)Nc1ccc2c(c1)C(=O)N(C)C[C@@H](OC)[C@H](C)CN(C)[C@@H](C)CO2	nt	112*	-3	4	nt
COc1ccc(S(=O)(=O)Nc2ccc3c(c2)C(=O)N([C@H](C)CO)C[C@@H](C)[C@H](CN(C)S(=O)(=O)c2cccs2)O3)cc1	nt	-7	-5	3	nt
C[C@H](CO)N1C[C@H](C)[C@@H](CN(C)CC2CC2)Oc2ccc(NS(C)(=O)=O)cc2CC1=O	nt	-9	6	-5	nt
SMILES	CR mimetic SO	Cneo AK release	Ecoli rRNA inh	PglD DTNB	SUMO Mot1 rescue
O=C(N/N=C/c1cccnc1)c1cc(-c2cccs2)nc2ccccc12	92	6	nt	3	27
O=C(Cc1ccccc1)NNC1CC(=O)N(c2ccc(Cl)cc2)C1=O (stereo not given)	92	5	-2	-5	-3
O=C(C1CCOCC1)N1C[C@H]2[C@@H](c3ccccc31)[C@H](CO)N2Cc1ccccc1	nt	-9	-1	2	nt
CC(=O)c1cnn(-c2c(Cl)cc(Cl)cc2Cl)c1C	87	0	-22*	0	-8
CCC1=NN(C(=O)C(=O)Nc2ccccc2OC)C(O)(C(F)(F)F)C1 (stereo not given)	94	-2	nt	3	10
CC(C)c1cccc(C(C)C)c1NC(=S)Nc1cccc(Cl)c1	103	2	-26*	0	13
COc1ccc(CCNC(=O)CCNC(=O)c2ccco2)cc1	99	0	-1	1	1
COc1cc2c(c(OC)c1OC)C(=O)C(=Cc1ccccc1)O2	nt	-1	-29*	0	nt
CNC(=O)c1ccsc1NC(=O)c1ccc(Cl)s1	103	1	-28*	-2	2
Cc1ccc(-c2ccc3c(c2)O[C@@H](CN(C)Cc2ccc(F)cc2)[C@@H](C)CN([C@H](C)CO)S3(=O)=O)cc1	nt	83*	-4	-2	nt
COc1cc(C)c(NC(=S)Nc2ccc(Cl)c(Cl)c2)cc1OC	110	nt	-28*	nt	-7
CC(C)C#Cc1cnc2c(c1)C(=O)N([C@@H](C)CO)C[C@H](C)[C@H](CN(C)C(=O)Cc1ccccn1)O2	nt	-2	2	2	nt
Cc1noc(C)c1NC(=O)Nc1cccc2c1O[C@H](CN(C)Cc1ccc3c(c1)OCO3)[C@@H](C)CN([C@@H](C)CO)C2=O	nt	13	0	4	nt
Cc1ccc(S(=O)(=O)N2CC[C@@H]3[C@H](CO)Nc4ccc(-c5ccccc5F)cc4[C@@H]32)cc1	nt	90*	0	3	nt
CC1=NN(c2nc(-c3ccc(C)cc3)cs2)C(=O)C1N=Nc1ccc(C(N)=O)cc1 (stereo not given)	109	nt	8	nt	441*
Cn1c(SCC(=O)Nc2cccc(C(=O)O)c2)nnc1-c1cc2cc(Br)ccc2o1	99	-1	-13	-1	-6
C[C@@H]1CN([C@H](C)CO)C(=O)Cc2cc(NC(=O)Nc3ccc4c(c3)OCO4)ccc2O[C@@H]1CN(C)C(=O)Nc1ccc(F)cc1	nt	-2	3	-1	nt
CS(=O)(=O)N1[C@H](CO)[C@@H](c2ccccc2)C12CN(C(=O)C1CC1)C2	nt	nt	3	nt	nt
COc1ccc(-c2nc(C#N)c(NCCCN(C)C)o2)cc1OC	92	8	nt	-1	306*
CCS(=O)(=O)Nc1ccc2c(c1)C(=O)N(C)[C@@H]1CC[C@H](CC(=O)OC)O[C@@H]1CO2	nt	3	0	-2	nt
CCN1CCN(Cc2ccc(NC(=O)c3cc(NC(=O)c4nccnc4N)cc(OC)c3)cc2C(F)(F)F)CC1	109	-5	2	-2	353*
O=C(C[C@H]1CC[C@@H](NS(=O)(=O)c2ccc(F)cc2)[C@@H](CO)O1)NCc1ccc(Cl)c(Cl)c1	nt	-4	-14	-5	nt
Cc1c(/C=N/NC(N)=O)c2ccccn2c1C(=O)c1ccc(F)cc1	94	nt	-12	nt	-3
CC(=O)n1cc(Nc2ccc([N+](=O)[O-])cc2)c2ccccc21	93	nt	22	nt	nt
